This note sets out measurements from ChEMBL document CHEMBL1152399, “Synthesis and fungicidal activity of 3,5-dichloropyrazin-2(1H)-one derivatives” (2009).

What all share (assay type): functional
For assay [1], the system named is Saccharomyces cerevisiae. Put plainly: Antifungal activity against REG1 gene knockout Saccharomyces cerevisiae mutant after 48 hrs by microtiter plate method. In outline:
(§1)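 Yeast deletion mutants grown in YPD in microtiter wells for 48 h at 30 °C. For the retest, 5 µL fivefold serial dilutions of stationary-phase cultures were spotted on YPD with or without compound, and growth was compared with BY4741 after 48 h at 30 °C.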

In assay [2] the test system is Saccharomyces cerevisiae. Briefly: Ratio of MIC for 3,5-dichloro-6-(chloromethyl)-1-phenylpyrazin-2(1H)-one-resistant Saccharomyces cerevisiae mutant to MIC for wild type Saccharomyces cerevisiae BY4741.
In assay [3] the test system is Saccharomyces cerevisiae. Put plainly: Antifungal activity against SPT7 gene knockout Saccharomyces cerevisiae mutant after 48 hrs by microtiter plate method. In outline:
as §1

Assay [4] has as its system Saccharomyces cerevisiae. Briefly: Ratio of MIC for wild type Saccharomyces cerevisiae BY4741 to MIC for REG1 gene knockout Saccharomyces cerevisiae mutant.
The test system of assay [5] is Candida albicans. Put plainly: Antifungal activity against Candida albicans assessed as fungus survival rate at 5 ug/mL in presence of ascorbic acid. In outline: (§2)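 Overnight C. albicans YPD culture diluted in PBS (~2 × 10⁶ cells/mL) and treated with compound in 2% DMSO, with or without 80 mM ascorbic acid, for 5 h at 37 °C. CFU counted, and percentage survival taken against the 2% DMSO control.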

Assay [6] concerns Saccharomyces cerevisiae. Briefly: Ratio of MIC for wild type Saccharomyces cerevisiae BY4741 to MIC for YKL118W gene knockout Saccharomyces cerevisiae mutant.
Assay [7] deals with Saccharomyces cerevisiae. Put plainly: Antifungal activity against 3,5-dichloro-6-(chloromethyl)-1-phenylpyrazin-2(1H)-one-resistant Saccharomyces cerevisiae mutant after 48 hrs by microtiter plate method.
In assay [8] the test system is Saccharomyces cerevisiae. Put plainly: Ratio of MIC for wild type Saccharomyces cerevisiae BY4741 to MIC for VPS15 gene knockout Saccharomyces cerevisiae mutant.
The subject of assay [9] is Saccharomyces cerevisiae. Briefly: Antifungal activity against VMA7 gene knockout Saccharomyces cerevisiae mutant after 48 hrs by microtiter plate method. In outline:
as §1

The test system of assay [10] is Saccharomyces cerevisiae. Put plainly: Ratio of MIC for wild type Saccharomyces cerevisiae BY4741 to MIC for HTL1 gene knockout Saccharomyces cerevisiae mutant.
Assay [11] deals with Saccharomyces cerevisiae. Briefly: Antifungal activity against ADA2 gene knockout Saccharomyces cerevisiae mutant after 48 hrs by microtiter plate method. In a few lines: as §1
For assay [12], the system named is Saccharomyces cerevisiae. Briefly: Ratio of MIC for wild type Saccharomyces cerevisiae BY4741 to MIC for AMD1 gene knockout Saccharomyces cerevisiae mutant.
For assay [13], the system named is Saccharomyces cerevisiae. Put plainly: Antifungal activity against wild type Saccharomyces cerevisiae BY4741 after 48 hrs by microtiter plate method. The settings on record: BY4741, 48 h. In outline: as §1
Assay [14] has as its system Saccharomyces cerevisiae. Put plainly: Ratio of MIC for wild type Saccharomyces cerevisiae BY4741 to MIC for GET2 gene knockout Saccharomyces cerevisiae mutant.
Assay [15] concerns Saccharomyces cerevisiae. Briefly: Antifungal activity against CUP5 gene knockout Saccharomyces cerevisiae mutant after 48 hrs by microtiter plate method. In outline: as §1
Assay [16] deals with Saccharomyces cerevisiae. Briefly: Antifungal activity against GET2 gene knockout Saccharomyces cerevisiae mutant after 48 hrs by microtiter plate method. In outline:
as §1

For assay [17], the system named is Candida albicans. Briefly: Antifungal activity against Candida albicans assessed as fungus survival rate at 5 ug/mL in absence of ascorbic acid. In outline:
as §2

Assay [18] has as its system Saccharomyces cerevisiae. Put plainly: Ratio of MIC for wild type Saccharomyces cerevisiae BY4741 to MIC for VMA7 gene knockout Saccharomyces cerevisiae mutant.
Assay [19] relates to Saccharomyces cerevisiae. Briefly: Ratio of MIC for wild type Saccharomyces cerevisiae BY4741 to MIC for VPH2 gene knockout Saccharomyces cerevisiae mutant.
Assay [20] relates to Saccharomyces cerevisiae. Put plainly: Antifungal activity against AMD1 gene knockout Saccharomyces cerevisiae mutant after 48 hrs by microtiter plate method. In outline:
as §1

Assay [21] concerns Saccharomyces cerevisiae. Briefly: Antifungal activity against VPS15 gene knockout Saccharomyces cerevisiae mutant after 48 hrs by microtiter plate method. In a few lines:
as §1

Assay [22] relates to Saccharomyces cerevisiae. Briefly: Antifungal activity against VPH2 gene knockout Saccharomyces cerevisiae mutant after 48 hrs by microtiter plate method. In a few lines:
as §1

Assay [23] concerns Saccharomyces cerevisiae. Put plainly: Ratio of MIC for wild type Saccharomyces cerevisiae BY4741 to MIC for ADA2 gene knockout Saccharomyces cerevisiae mutant.
In assay [24] the test system is Saccharomyces cerevisiae. Put plainly: Ratio of MIC for wild type Saccharomyces cerevisiae BY4741 to MIC for CUP5 gene knockout Saccharomyces cerevisiae mutant.
For assay [25], the system named is Candida albicans. Briefly: Antifungal activity against Candida albicans CAI4. In a few lines: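 C. albicans CAI4 overnight YPD culture diluted in PBS (~2 × 10⁶ cells/mL) and exposed to a range of compound concentrations in 2% DMSO for 5 h at 37 °C, then CFU counted. Survival is the CFU ratio against the 2% DMSO control. MFC is the lowest concentration giving <0.1% survival.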

Assay [26] deals with Saccharomyces cerevisiae. Put plainly: Ratio of MIC for wild type Saccharomyces cerevisiae BY4741 to MIC for SPT7 gene knockout Saccharomyces cerevisiae mutant.
Assay [27] deals with Saccharomyces cerevisiae. Put plainly: Antifungal activity against YKL118W gene knockout Saccharomyces cerevisiae mutant after 48 hrs by microtiter plate method. In outline:
as §1

In assay [28] the test system is Saccharomyces cerevisiae. Put plainly: Antifungal activity against HTL1 gene knockout Saccharomyces cerevisiae mutant after 48 hrs by microtiter plate method. In outline: as §1
Assay [29] relates to Candida albicans. Put plainly: Induction of reactive oxygen species production in Candida albicans assessed as corrected fluorescence value at 100 ug/mL after 3 hrs by fluorescence assay. In outline: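 C. albicans grown overnight in YPD at 37 °C and resuspended in PBS. Cells mixed with a 100 µg/mL compound solution in 10% DMSO (DMSO alone as control) and held 1 h at 37 °C. 2',7'-dichlorofluorescin diacetate then added; fluorescence read after 3 h (ex 485/em 525 nm). A compound-plus-probe blank without cells was subtracted to give the corrected value.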

The term MIC denotes the lowest concentration found to suppress growth. Low values mean a more susceptible organism, high ones a less susceptible organism. Usually MFC stands for the smallest concentration meeting the test's criterion for killing the fungus. The low end stands for greater fungicidal potency, the high end for weaker fungicidal potency.

SMILES strings stand for the structures. Values after ≈ are worked out from the molar mass of the structure shown.

In the case of `O=c1c(Cl)nc(Cl)c(CCl)n1-c1ccccc1`, the minimal inhibitory concentration (MIC) was determined as 0.5 µg/mL (≈ 1.73 µM) against Saccharomyces cerevisiae [1]; 0.5 µg/mL (≈ 1.73 µM) in the assay on Saccharomyces cerevisiae [3]; 12.5 µg/mL (≈ 43.2 µM) with Saccharomyces cerevisiae [7]; 0.5 µg/mL (≈ 1.73 µM) in the assay on Saccharomyces cerevisiae [9]; 0.5 µg/mL (≈ 1.73 µM) against Saccharomyces cerevisiae [11]; 2.5 µg/mL (≈ 8.63 µM) against Saccharomyces cerevisiae [13]. Besides, the MIC against Saccharomyces cerevisiae [15], against Saccharomyces cerevisiae [16], in the assay on Saccharomyces cerevisiae [20], in the assay on Saccharomyces cerevisiae [21], in the assay on Saccharomyces cerevisiae [22] and in the assay with Saccharomyces cerevisiae [27] was 0.5 µg/mL (≈ 1.73 µM) throughout. The compound further yielded an MIC with Saccharomyces cerevisiae [28] of 0.5 µg/mL (≈ 1.73 µM). Also, the Ratio in the assay on Saccharomyces cerevisiae [2], in the assay with Saccharomyces cerevisiae [4], in the assay on Saccharomyces cerevisiae [6], in the assay on Saccharomyces cerevisiae [8], in the assay on Saccharomyces cerevisiae [10] and in the assay on Saccharomyces cerevisiae [12] was 5 throughout. Also, the Ratio in the assay on Saccharomyces cerevisiae [14], in the assay with Saccharomyces cerevisiae [18], in the assay on Saccharomyces cerevisiae [19], with Saccharomyces cerevisiae [23], with Saccharomyces cerevisiae [24] and in the assay with Saccharomyces cerevisiae [26] was 5 in each case. Further, the Activity with Candida albicans [5] amounted to 64%; in the assay on Candida albicans [17], 0.009%. Further, in the assay with Candida albicans [25], the minimum fungicidal concentration (MFC) was 5 µg/mL (≈ 17.3 µM).

`O=c1c(Cl)nc(Cl)cn1Cc1ccccc1` registered an MFC in the assay on Candida albicans [25] of 50 µg/mL (≈ 196 µM).

With `COc1ccc(Cn2cc(Cl)nc(Cl)c2=O)cc1`, in the assay with Candida albicans [25], the MFC was 50 µg/mL (≈ 175 µM).

On to `COc1ccc(Cn2c(-c3ccc(OC)cc3)c(Cl)nc(Cl)c2=O)cc1`, for which the Activity in the assay with Candida albicans [29] is given as >500. In addition, in the assay on Candida albicans [25], the MFC was > 100 µg/mL.

Take `O=c1c(Cl)nc(Cl)cn1C1CCCCC1`: in the assay on Candida albicans [29], the Activity is recorded as >500. For the same compound, the MFC in the assay on Candida albicans [25] was > 100 µg/mL.

`COc1cccc(-c2c(Cl)nc(Cl)c(=O)n2C)c1`: the Activity in the assay on Candida albicans [29] is on record as >500. For the same compound, in the assay with Candida albicans [25], the MFC was > 100 µg/mL.

With `Cc1c(Cl)nc(Cl)c(=O)n1-c1ccccc1`, the MFC in the assay on Candida albicans [25] was > 100 µg/mL.

Take `COc1ccccc1Cn1c(Cc2ccccc2)c(Cl)nc(Cl)c1=O`: the MFC with Candida albicans [25] is > 100 µg/mL.

As to `O=c1c(Cl)nc(Cl)cn1CCc1ccccc1`, the MFC against Candida albicans [25] was 50 µg/mL (≈ 186 µM).

For `COc1ccc(Cn2c(C)c(Cl)nc(Cl)c2=O)cc1`, the MFC in the assay on Candida albicans [25] was > 100 µg/mL.

For the compound `Cc1c(Cl)nc(Cl)c(=O)n1Cc1ccccc1`, the Activity in the assay with Candida albicans [29] is >500. For the same compound, in the assay on Candida albicans [25], the minimal fungicidal concentration (MFC) was > 100 µg/mL.

For the compound `COc1ccc(-c2c(Cl)nc(Cl)c(=O)n2-c2ccccc2)cc1`, in the assay with Candida albicans [25], the MFC was > 100 µg/mL.

Take `O=c1c(Cl)nc(Cl)cn1CC1CCCCC1`: in the assay on Candida albicans [25], the MFC stood at 100 µg/mL (≈ 383 µM).

Turning to `COc1ccccc1-c1c(Cl)nc(Cl)c(=O)n1-c1ccccc1`, the Activity in the assay on Candida albicans [29] is < 100. In addition, the MFC against Candida albicans [25] is > 100 µg/mL.

`COc1ccc(-n2cc(Cl)nc(Cl)c2=O)cc1`: the MFC with Candida albicans [25] was 10 µg/mL (≈ 36.9 µM).

With `O=c1c(-c2ccccc2)nc(Cl)c(CCl)n1-c1ccccc1`, in the assay with Candida albicans [29], the Activity is given as >500. For the same compound, in the assay with Candida albicans [25], the minimum fungicidal concentration (MFC) is > 100 µg/mL.

`O=c1c(Cl)nc(Cl)cn1-c1ccccc1` showed a minimal fungicidal concentration (MFC) in the assay on Candida albicans [25] of 10 µg/mL (≈ 41.5 µM).

Take `Cc1ccccc1-c1c(Cl)nc(Cl)c(=O)n1-c1ccccc1`: the Activity in the assay on Candida albicans [29] is on record as >500. Also, the MFC against Candida albicans [25] is > 100 µg/mL.

In turn, `O=c1c(Cl)nc(Cl)c(CBr)n1-c1ccccc1` registered an MFC in the assay with Candida albicans [25] of 5 µg/mL (≈ 15 µM).

As for `COCCn1c(-c2ccccc2)c(Cl)nc(Cl)c1=O`, the Activity in the assay with Candida albicans [29] was >500. The MFC against Candida albicans [25] was > 100 µg/mL.

For the compound `COC(=O)c1ccc(-c2c(Cl)nc(Cl)c(=O)n2-c2ccccc2)cc1`, the minimum fungicidal concentration (MFC) with Candida albicans [25] is > 100 µg/mL.

Regarding `COc1nc(Cl)c(CCl)n(-c2ccccc2)c1=O`, in the assay on Candida albicans [29], the Activity is on record as >500. Moreover, in the assay with Candida albicans [25], the MFC was > 100 µg/mL.
